What was measured:
[1] = biological target: T1, Myeloperoxidase (Homo sapiens, UniProt P05164); experiment: Inhibition of recombinant MPO mediated LDL oxidation using MPO/Cl-/H2O2 system
T1 sequence (P05164 whole entry): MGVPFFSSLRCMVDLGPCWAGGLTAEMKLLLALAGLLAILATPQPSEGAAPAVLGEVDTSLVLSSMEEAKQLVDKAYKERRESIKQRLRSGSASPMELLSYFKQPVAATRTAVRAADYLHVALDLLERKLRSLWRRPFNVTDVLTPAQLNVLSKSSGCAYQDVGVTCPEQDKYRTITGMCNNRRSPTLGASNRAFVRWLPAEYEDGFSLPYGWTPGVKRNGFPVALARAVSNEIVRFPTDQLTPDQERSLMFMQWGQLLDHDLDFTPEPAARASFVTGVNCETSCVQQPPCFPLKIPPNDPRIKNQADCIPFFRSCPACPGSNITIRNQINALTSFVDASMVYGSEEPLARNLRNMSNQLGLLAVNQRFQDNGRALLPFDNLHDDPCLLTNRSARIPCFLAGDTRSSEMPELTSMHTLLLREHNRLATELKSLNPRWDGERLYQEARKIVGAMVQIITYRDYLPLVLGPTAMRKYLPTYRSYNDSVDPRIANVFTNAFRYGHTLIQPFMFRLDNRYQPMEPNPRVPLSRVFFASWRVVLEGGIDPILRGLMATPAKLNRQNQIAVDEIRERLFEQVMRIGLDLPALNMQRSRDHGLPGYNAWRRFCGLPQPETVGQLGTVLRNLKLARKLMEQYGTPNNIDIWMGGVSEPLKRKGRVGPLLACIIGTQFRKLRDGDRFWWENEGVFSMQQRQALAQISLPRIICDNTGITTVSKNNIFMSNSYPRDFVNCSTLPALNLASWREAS
How it was run: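 LDL was isolated from human plasma by ultracentrifugation. It was oxidised at 37 °C in PBS pH 7.2 with MPO (1 μg/mL), LDL (1000 μg/mL), HCl (4 mM), H2O2 (100 μM) and test drug, final concentrations. The reaction was stopped after 5 min on ice. Oxidised LDL was detected by ELISA with Mab AG9 (A405). Most IC50s came from three concentrations (1000, 100, 50 nM).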

[2] = biological target: T1, Myeloperoxidase; experiment: Inhibition of recombinant MPO mediated taurine chlorination by microplate reader method; assay type: single protein
How it was run: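 Recombinant MPO (40 nM) was incubated with taurine (15 mM) in pH 7.4 phosphate buffer (10 mM/300 mM NaCl) with compound up to 20 μM at 37 °C. The reaction was started with H2O2 (100 μM) and stopped with catalase after 5 min. Taurine chloramine was read with thionitrobenzoic acid at 412 nm. The no-H2O2 control was set as 100% inhibition. IC50 is the mean ± SD of 3 independent experiments.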

[3] = biological target: T2, Myeloperoxidase (Homo sapiens) (UniProt P05164); experiment: Inhibition of recombinant MPO assessed as rate of electron donation to MPO redox intermediate compound II by sequential mixing stopped flow spectroscopy
T2 sequence (whole entry): T1 sequence (P05164 whole entry)
How it was run: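 Stopped-flow at pH 7.4, 25 °C, in 200 mM phosphate buffer. Each kobs is the mean of at least three determinations. The second-order rate constant was taken as the slope of kobs versus substrate concentration.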

[4] = biological target: T2, Myeloperoxidase (Homo sapiens); experiment: Inhibition of recombinant MPO assessed as rate of electron donation to MPO redox intermediate compound I by sequential mixing stopped flow spectroscopy
How it was run: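 Stopped-flow kinetics at pH 7.4, 25 °C, in 200 mM phosphate buffer with 2% (v/v) organic solvent. Purified MPO (purity index at least 0.86) at 8 μM was premixed with 80 μM H2O2. Each kobs is the mean of at least three determinations. k3 was taken as the slope of kobs versus substrate concentration.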

SMILES	IC50 [1]	IC50 [2]	Activity [3]	Activity [4]
CCCNCCc1c[nH]c2ccc(F)cc12	0.46 µM	0.8 µM		
CCN(CC)CCCc1c[nH]c2ccc(F)cc12	0.39 µM	0.35 µM		
CCCNCCCc1c[nH]c2ccc(F)cc12	0.34 µM	0.17 µM		
Fc1ccc2[nH]cc(CCCN3CCCC3)c2c1	0.21 µM	0.32 µM		
CCN(CC)Cc1c[nH]c2ccc(F)cc12	> 1 µM	0.2 µM		
NCCCCc1c[nH]c2ccc(F)cc12	0.012 µM		360 M⁻¹ s⁻¹	1.1 ×10⁷ /M/s
NCCCCCCc1c[nH]c2ccc(F)cc12	0.58 µM			
CN1CCN(Cc2c[nH]c3ccc(F)cc23)CC1	> 1 µM	1 µM		
NCCCCCc1c[nH]c2ccc(F)cc12	0.005 µM		506 M⁻¹ s⁻¹	1 ×10⁷ /M/s
CN1CCN(CCCc2c[nH]c3ccc(F)cc23)CC1	0.31 µM	0.35 µM		
CCCCNCCCc1c[nH]c2ccc(F)cc12	0.017 µM	1.5 µM		
CN(C)CCc1c[nH]c2ccc(F)cc12	0.58 µM			
CN(C)CCCc1c[nH]c2ccc(F)cc12	0.049 µM			
CCNCCCc1c[nH]c2ccc(F)cc12	0.19 µM	0.3 µM		
Fc1ccc2[nH]cc(CCN3CCCC3)c2c1	1.03 µM			
CCNCCc1c[nH]c2ccc(F)cc12	0.85 µM	0.3 µM		
CCN(CC)CCc1c[nH]c2ccc(F)cc12	0.51 µM			
CCCCNCCc1c[nH]c2ccc(F)cc12	0.25 µM	1.03 µM		
NCc1c[nH]c2ccc(F)cc12	> 1 µM	0.9 µM		
NCCc1c[nH]c2ccc(F)cc12	0.94 µM			
CN1CCN(CCc2c[nH]c3ccc(F)cc23)CC1	0.65 µM	0.2 µM		
CNCCCc1c[nH]c2ccc(F)cc12	0.026 µM	0.2 µM		
CNCCc1c[nH]c2ccc(F)cc12	0.65 µM	0.2 µM		
NCCCc1c[nH]c2ccc(F)cc12	0.65 µM			

From ChEMBL document CHEMBL1629449, “Structure-based design, synthesis, and pharmacological evaluation of 3-(aminoalkyl)-5-fluoroindoles as myeloperoxidase inhibitors” (J Med Chem, 2010)
